Experimental data as given in ChEMBL document CHEMBL3751707, “Silicon Incorporated Morpholine Antifungals: Design, Synthesis, and Biological Evaluation” (ACS Med Chem Lett, 2015).
Values after ≈ are worked out from the molar mass of the structure shown.

Tests used:
Candida albicans [1] = assay: Antifungal activity against Candida albicans ATCC 24433 after 24 to 36 hrs by broth microdilution method; format: functional, organism-based
Method in brief: (§1)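 CLSI broth microdilution against yeasts (M27-A3) and filamentous fungi (M38-A2). Read-outs: IC50 (concentration giving 50% growth inhibition), MIC, and MFC (minimum fungicidal concentration), all in μg/mL. Assay done twice in triplicate.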

Candida albicans [2] = assay: Antifungal activity against Candida albicans ATCC 24433 after 72 hrs by broth microdilution method; format: functional; conditions: ATCC 24433, 72 h; method in brief: as §1
Candida albicans [3] = assay: Antifungal activity against Candida albicans ATCC 10231 after 24 to 36 hrs by broth microdilution method; format: functional, organism-based; method in brief: as §1
Candida albicans [4] = assay: Antifungal activity against Candida albicans ATCC 10231 after 72 hrs by broth microdilution method; format: functional; conditions: ATCC 10231, 72 h; method in brief: as §1
Cryptococcus neoformans [5] = assay: Antifungal activity against Cryptococcus neoformans ATCC 34664 after 24 to 36 hrs by broth microdilution method; format: functional, organism-based; method in brief: as §1
Cryptococcus neoformans [6] = assay: Antifungal activity against Cryptococcus neoformans ATCC 34664 after 72 hrs by broth microdilution method; format: functional; conditions: ATCC 34664, 72 h; method in brief: as §1
Nakaseomyces glabratus [7] = assay: Antifungal activity against Candida glabrata NCYC 388 after 24 to 36 hrs by broth microdilution method; format: functional, organism-based; method in brief: as §1
Nakaseomyces glabratus [8] = assay: Antifungal activity against Candida glabrata NCYC 388 after 72 hrs by broth microdilution method; format: functional; conditions: NCYC 388, 72 h; method in brief: as §1
Candida tropicalis [9] = assay: Antifungal activity against Candida tropicalis ATCC 750 after 24 to 36 hrs by broth microdilution method; format: functional, organism-based; method in brief: as §1
Candida tropicalis [10] = assay: Antifungal activity against Candida tropicalis ATCC 750 after 72 hrs by broth microdilution method; format: functional; conditions: ATCC 750, 72 h; method in brief: as §1
Aspergillus niger [11] = assay: Antifungal activity against Aspergillus niger ATCC 10578 after 48 hrs by broth microdilution method; format: functional, organism-based; conditions: ATCC 10578, 48 h; method in brief: as §1
Aspergillus niger [12] = assay: Antifungal activity against Aspergillus niger ATCC 10578 after 72 hrs by broth microdilution method; format: functional; conditions: ATCC 10578, 72 h; method in brief: as §1
[13] = Metabolic stability in mouse liver microsomes after 30 mins by LC-MS/MS analysis; format: ADME; conditions: read-out: Stability
Method in brief: (§2)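 Test compounds were incubated 30 min with liver microsomes (human or mouse, per line), and values are reported as % metabolic stability after 30 min.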

[14] = Metabolic stability in human liver microsomes after 30 mins by LC-MS/MS analysis; format: ADME; conditions: read-out: Stability; method in brief: as §2
[15] = Toxicity in human RBC assessed as hemolysis upto 128 ug/ml; format: cell-based; conditions: erythrocyte
Candida albicans [16] = assay: Effect on sterol profile of Candida albicans ATCC 24433 assessed as squalene level at 0.125 ug/ml for 24 hrs by spectrophotometry (reference value: 7.17 +/- 0.35 %); format: functional
Method in brief: (§3)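 C. albicans ATCC 24433 grown with subinhibitory (<MIC) compound concentrations. Cellular sterols extracted. Sterol content read spectrophotometrically by scan at 230–300 nm, and individual intermediates quantified by GC–MS. Values are average % of total sterols from two experiments, with standard error of the mean.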

Candida albicans [17] = assay: Effect on sterol profile of Candida albicans ATCC 24433 assessed as cholesta-8,24-dien-3-ol,4-methyl-(3a',4a') level at 0.125 ug/ml for 24 hrs by spectrophotometry (reference value: 7.19 +/- 0.65 %); format: functional; method in brief: as §3
Candida albicans [18] = assay: Effect on sterol profile of Candida albicans ATCC 24433 assessed as ergosterol level at 0.125 ug/ml for 24 hrs by spectrophotometry (reference value: 73.34 +/- 2.53 %); format: functional; method in brief: as §3
Candida albicans [19] = assay: Effect on sterol profile of Candida albicans ATCC 24433 assessed as cholesta-5,24-dien-3-ol level at 0.125 ug/ml for 24 hrs by spectrophotometry (reference value: 3.58 +/- 0.52 %); format: functional; method in brief: as §3
Candida albicans [20] = assay: Effect on sterol profile of Candida albicans ATCC 24433 assessed as ignosterol level at 0.125 ug/ml for 24 hrs by spectrophotometry; format: functional; method in brief: as §3
Candida albicans [21] = assay: Effect on sterol profile of Candida albicans ATCC 24433 assessed as lichesterol level at 0.125 ug/ml for 24 hrs by spectrophotometry; format: functional; method in brief: as §3
Candida albicans [22] = assay: Effect on sterol profile of Candida albicans ATCC 24433 assessed as ergosterol level at 0.125 ug/ml for 24 hrs by spectrophotometry; format: functional; conditions: in the assay text read “ergostenol level” for “ergosterol level”; method in brief: as §3
Candida albicans [23] = assay: Effect on sterol profile of Candida albicans ATCC 24433 assessed as squalene level at 0.25 ug/ml for 24 hrs by spectrophotometry (reference value: 7.17 +/- 0.35 %); format: functional; method in brief: as §3
Candida albicans [24] = assay: Effect on sterol profile of Candida albicans ATCC 24433 assessed as ergosterol level at 0.25 ug/ml for 24 hrs by spectrophotometry (reference value: 73.34 +/- 2.53 %); format: functional; conditions: in the assay text read “by GC-MS” for “by spectrophotometry”; method in brief: as §3
Candida albicans [25] = assay: Effect on sterol profile of Candida albicans ATCC 24433 assessed as cholesta-8,24-dien-3-ol,4-methyl-(3a',4a') level at 0.25 ug/ml for 24 hrs by spectrophotometry (reference value: 7.19 +/- 0.65 %); format: functional; conditions: in the assay text read “by GC-MS” for “by spectrophotometry”; method in brief: as §3
Candida albicans [26] = assay: Effect on sterol profile of Candida albicans ATCC 24433 assessed as cholesta-5,24-dien-3-ol level at 0.25 ug/ml for 24 hrs by spectrophotometry (reference value: 3.58 +/- 0.52 %); format: functional; conditions: in the assay text read “by GC-MS” for “by spectrophotometry”; method in brief: as §3
Candida albicans [27] = assay: Effect on sterol profile of Candida albicans ATCC 24433 assessed as ignosterol level at 0.25 ug/ml for 24 hrs by spectrophotometry; format: functional; conditions: in the assay text read “by GC-MS” for “by spectrophotometry”; method in brief: as §3
Candida albicans [28] = assay: Effect on sterol profile of Candida albicans ATCC 24433 assessed as ergosterol level at 0.25 ug/ml for 24 hrs by spectrophotometry; format: functional; conditions: in the assay text read “ergostenol level” for “ergosterol level”; method in brief: as §3
[29] = Toxicity in human RBC assessed as hemolysis at 512 ug/ml; format: cell-based, Erythrocyte; conditions: red blood cells, read-out: Activity
[30] = Toxicity in human RBC assessed as partial hemolysis at 256 ug/ml; format: cell-based; conditions: erythrocyte

Row | SMILES | IC50 (Candida albicans [1]) | MIC (Candida albicans [1]) | MFC (Candida albicans [2]) | IC50 (Candida albicans [3]) | MIC (Candida albicans [3]) | MFC (Candida albicans [4]) | IC50 (Cryptococcus neoformans [5]) | MIC (Cryptococcus neoformans [5]) | MFC (Cryptococcus neoformans [6]) | IC50 (Nakaseomyces glabratus [7]) | MIC (Nakaseomyces glabratus [7]) | MFC (Nakaseomyces glabratus [8]) | IC50 (Candida tropicalis [9]) | MIC (Candida tropicalis [9]) | MFC (Candida tropicalis [10]) | IC50 (Aspergillus niger [11]) | MIC (Aspergillus niger [11]) | MFC (Aspergillus niger [12]) | remaining at 0.5 h [13] | Activity [15] | other results
1 | CC(Cc1ccc(C(C)(C)C)cc1)CN1CCCCC1 (stereo unspecified) [FENPROPIDIN] | 0.19 µg/mL (≈ 0.695 µM) | 0.25 µg/mL (≈ 0.914 µM) | 0.5 µg/mL (≈ 1.83 µM) | 0.27 µg/mL (≈ 0.987 µM) | 1 µg/mL (≈ 3.66 µM) | 2 µg/mL (≈ 7.31 µM) | 0.22 µg/mL (≈ 0.804 µM) | 1 µg/mL (≈ 3.66 µM) | 32 µg/mL (≈ 117 µM) | 0.1 µg/mL (≈ 0.366 µM) | 0.5 µg/mL (≈ 1.83 µM) | 16 µg/mL (≈ 58.5 µM) | 0.125 µg/mL (≈ 0.457 µM) | 4 µg/mL (≈ 14.6 µM) | 256 µg/mL (≈ 936 µM) | 16 µg/mL (≈ 58.5 µM) | 32 µg/mL (≈ 117 µM) | 128 µg/mL (≈ 468 µM) | 1.1% | Non-toxic | remaining at 0.5 h [14]: 34.4%
2 | CC(Cc1ccc([Si](C)(C)C)cc1)CN1C[C@@H](C)O[C@@H](C)C1 (stereo partly specified) | 0.043 µg/mL (≈ 0.135 µM) | 0.125 µg/mL (≈ 0.391 µM) | 0.5 µg/mL (≈ 1.56 µM) | 0.25 µg/mL (≈ 0.782 µM) | 0.5 µg/mL (≈ 1.56 µM) | 1 µg/mL (≈ 3.13 µM) | 0.079 µg/mL (≈ 0.247 µM) | 0.125 µg/mL (≈ 0.391 µM) | 2 µg/mL (≈ 6.26 µM) | 0.017 µg/mL (≈ 0.0532 µM) | 0.125 µg/mL (≈ 0.391 µM) | 2 µg/mL (≈ 6.26 µM) | 0.164 µg/mL (≈ 0.513 µM) | 0.5 µg/mL (≈ 1.56 µM) | 64 µg/mL (≈ 200 µM) | 0.5 µg/mL (≈ 1.56 µM) | 2 µg/mL (≈ 6.26 µM) | 256 µg/mL (≈ 801 µM) | 6.2% | Non-toxic | Activity (Candida albicans [16]): 21.52%; Activity (Candida albicans [17]): 5.36%; Activity (Candida albicans [18]): 15.52%; Activity (Candida albicans [19]): 15.34%; Activity (Candida albicans [20]): 7.23%; Activity (Candida albicans [21]): 29.84%; Activity (Candida albicans [22]): 5.19%; Activity (Candida albicans [23]): 13.82%; Activity (Candida albicans [24]): 11.12%; Activity (Candida albicans [25]): 27.78%; Activity (Candida albicans [26]): 0.87%; Activity (Candida albicans [27]): 42.29%; Activity (Candida albicans [28]): 4.12%; remaining at 0.5 h [14]: 27.3%; hemolysis at 512 ug/ml [29]: 7%
3 | CC(CNC1CCN(C)CC1)Cc1ccc([Si](C)(C)C)cc1 (stereo unspecified) | 5.13 µg/mL (≈ 16.1 µM) | 8 µg/mL (≈ 25.1 µM) | 8 µg/mL (≈ 25.1 µM) | 1.59 µg/mL (≈ 4.99 µM) | 2 µg/mL (≈ 6.28 µM) | 2 µg/mL (≈ 6.28 µM) | 6.9 µg/mL (≈ 21.7 µM) | 16 µg/mL (≈ 50.2 µM) | 16 µg/mL (≈ 50.2 µM) | 5.92 µg/mL (≈ 18.6 µM) | 8 µg/mL (≈ 25.1 µM) | 16 µg/mL (≈ 50.2 µM) | 1.5 µg/mL (≈ 4.71 µM) | 64 µg/mL (≈ 201 µM) | 256 µg/mL (≈ 804 µM) | 4.5 µg/mL (≈ 14.1 µM) | 8 µg/mL (≈ 25.1 µM) | > 256 µg/mL | – | Non-toxic | Activity [30]: Toxic
